Bioassay records (PubChem BioAssay)
ABHD4 inh = ABHD4 inhibitors, primary screen, biochemical, fluorescence polarization, mouse; hit rate 0.54% among 370,000; (Lyso)-N-acylphosphatidylethanolamine lipase (Mus musculus), Q8VD66; inhibition, % at 8.92 µM; purified mABHD4, FP-Rh probe fluorescence polarization;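 active = inhibition exceeding the mean over every tested compound plus 3 SD, cut at about 30% in these data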;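 also: 0% = plate median of compound wells and 100% = S159A mutant with DMSO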
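Assay system: mABHD4 protein; medium: HEPES pH 7.0, NaCl, Pluronic buffer; dosing: 8.92 µM, single dose; schedule: 45 min + 60 min at 25 °C; signal: FP readout, ex 525 nm / em 598 nm; read-out: normalized percent inhibition of probe labeling; repeats: single replicate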
HTRA1 inh = HTRA1 serine protease inhibitors, primary screen, biochemical, fluorescence polarization, HTS; Q92743; recombinant HTRA1, FP-rhodamine activity-based probe; inhibition, % at 5.96 µM; hit rate 0.5% among 340,000; AID 504803, 2011; in the data active = inhibition above about 36%;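 also: 0% = enzyme with DMSO and 100% = wells lacking enzyme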
Target sequence (Q92743 whole entry, looked up): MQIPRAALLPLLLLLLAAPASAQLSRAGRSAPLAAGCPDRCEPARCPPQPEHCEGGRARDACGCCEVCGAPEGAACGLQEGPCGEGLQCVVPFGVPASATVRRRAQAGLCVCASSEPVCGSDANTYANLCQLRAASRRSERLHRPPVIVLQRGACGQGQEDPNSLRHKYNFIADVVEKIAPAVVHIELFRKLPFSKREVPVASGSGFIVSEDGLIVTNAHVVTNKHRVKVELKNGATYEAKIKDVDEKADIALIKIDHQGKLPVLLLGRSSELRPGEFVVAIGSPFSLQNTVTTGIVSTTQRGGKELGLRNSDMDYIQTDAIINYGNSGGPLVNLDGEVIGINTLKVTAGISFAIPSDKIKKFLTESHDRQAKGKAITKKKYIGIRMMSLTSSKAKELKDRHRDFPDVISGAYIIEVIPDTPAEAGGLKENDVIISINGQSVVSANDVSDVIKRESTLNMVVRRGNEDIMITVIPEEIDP
SIAE inh = human SIAE inhibitors, primary screen, biochemical, fluorescence polarization, FP-Rh probe, 1536-well HTS; hit rate 0.69% among 370,000; AID 1053197, 2014; inhibition, % at 9.66 µM; Sialate O-acetylesterase (Homo sapiens), Q9HAT2; SIAE FP-Rh probe binding;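 active = inhibition above a cutoff: mean of compounds within the control limits plus 3 SD of those, cut at about 17% in these data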;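 also: 0% = plate median of compound wells and 100% = probe without SIAE protein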
RBBP9 inh = human RBBP9 inhibitors, primary screen, biochemical, fluorescence polarization, FP-Rh probe, HTS | Serine hydrolase RBBP9 (Homo sapiens), O75884 | recombinant RBBP9 | inhibition, % at 7.94 µM | hit rate 0.2% among 220,000 | AID 1515, 2009;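 active = inhibition above the campaign mean of all tested compounds plus 3 SD, cut at about 14% in these data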;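 also: plate controls were DMSO wells with RBBP9 for no effect and wells lacking RBBP9 protein for full effect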
Target sequence (O75884 whole entry, looked up): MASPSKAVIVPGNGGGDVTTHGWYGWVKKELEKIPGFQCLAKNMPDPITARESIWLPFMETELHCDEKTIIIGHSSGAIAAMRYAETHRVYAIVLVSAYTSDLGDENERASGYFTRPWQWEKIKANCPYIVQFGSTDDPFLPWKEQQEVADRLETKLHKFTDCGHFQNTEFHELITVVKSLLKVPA
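System: RBBP9 protein / Buffer or medium: Tris/NaCl buffer pH 8.0 with 0.1% Pluronic / Probe or stimulus: Serine-hydrolase probe FP-Rh, 375 nM pre-mixing / Dosing: 7.94 µM single dose, 0.794% DMSO / Times: enzyme-compound preincubation 30 min, then probe labeling 45 min, 25 °C / Technique: fluorescence polarization (mP), excitation 525 nm, emission 598 nm / Replication: singlicate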
mABHD4 conf = ABHD4 inhibitors, retest, confirmation, biochemical, fluorescence polarization, mouse | shares compounds with ABHD4 inh | purified mABHD4, FP-Rh probe fluorescence polarization | hit rate 55% among 1,800 | inhibition, % at 8.92 µM;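 active = mean inhibition across replicates above the hit cutoff set in the primary screen, cut at about 30% in these data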;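 also: 0% = wild-type ABHD4 with DMSO and 100% = catalytically dead S159A mutant with DMSO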
Starred values were filed as active, the others as inactive; · = no result given. An excerpt weighted towards active compounds, which were near 1.4% of everything screened.

SMILES	ABHD4 inh	HTRA1 inh	SIAE inh	RBBP9 inh	mABHD4 conf
O=c1[nH]n2c(=O)c3c([nH]c2c1N=Nc1cccc(C(F)(F)F)c1)CCCC3	59.0*	35.7	-10.2	11.8	66.5*
Nc1ccc2cc3[nH]c4cc(N)ccc4c3nc2c1	36.4*	32.3	2.4	·	72.1*
CCCN1CCCCC(NC(C)=O)C1=O (configuration not stated)	0.2	·	-0.8	·	·
Cc1ccccc1NC(=O)Cc1nc(COC(=O)c2cc([N+](=O)[O-])ccc2NCCO)cs1	39.5*	-16.6	-6.3	·	18.5
CCOC(=O)/C=C/C(=O)OCc1csc(CC(=O)Nc2ccccc2C)n1	29.9*	-7.0	-1.7	·	39.9*
COc1cc(/C=N/NC(=O)[C@H](Cc2c[nH]c3ccccc23)NC(=O)OCC(C)C)cc([N+](=O)[O-])c1O	41.5*	15.9	33.5*	1.7	49.1*
COc1ccc(NC(=O)C(c2cc3c(cc2[N+](=O)[O-])OCO3)N(C)Cc2ccccc2)cc1 (configuration not stated)	67.4*	-23.2	14.6	0.9	-26.7
CCC/C=N/Nc1nc2ccccc2s1	50.3*	27.6	7.1	2.5	17.0
Cc1ccc(S(=O)(=O)Nc2cccnc2Oc2ccc(Cl)cc2)cc1	-7.2	-1.1	-3.2	-8.2	·
CCOc1cc(/C=C2\N=C(SCC)SC2=O)cc([N+](=O)[O-])c1OC(C)=O	42.3*	22.2	-2.2	3.6	83.5*
O=C1NCCN(CC2CCN(CCc3ccccc3)CC2)C1=O	8.4	3.9	12.1	·	·
COc1ccccc1NC(=O)c1sc2nc(-c3ccco3)ccc2c1N	·	-4.5	·	4.7	·
Cc1ccc(-c2csc(NS(=O)(=O)c3cccc(F)c3)n2)o1	30.2*	14.5	-11.6	·	25.9
Cc1cccc(CSc2nnc(-c3ccccn3)n2N)c1	35.8*	0.1	-6.6	-7.2	10.8
COC(=O)COc1ccc(C2Nc3c(Cl)ccc(C(=O)O)c3C3C=CCC32)cc1 (configuration not stated)	35.6*	28.4	-6.8	-1.2	19.7
O=S1(=O)c2c(NCc3ccco3)cccc2Oc2ccccc2CN1Cc1cn(Cc2ccccc2C(F)(F)F)nn1	-8.3	·	11.3	·	·
O=C(O)c1cc(N/N=C/c2c[nH]c3ccccc23)ccc1Cl	32.0*	0.7	8.2	·	28.2
COC(=O)[C@]1(C#N)CC(=O)N(C(C)C)[C@@H]1c1ccccc1	-1.6	·	-8.3	·	·
Oc1ccc(N2CCN(Cc3cc4c(cc3Br)OCCO4)CC2)cc1	33.8*	17.8	10.1	·	14.3
Cc1cc(N/N=C/c2cccc(Cl)c2)nc(NCc2ccccc2)n1	40.4*	-34.7	8.0	-9.5	59.8*
CN(C)c1ccc2nc3ccc(=[N+](C)C)cc-3sc2c1	31.1*	17.0	7.2	6.8	14.1
COc1ccc(CNCc2cc3c(cc2[N+](=O)[O-])OCO3)cc1	33.2*	10.7	11.2	·	6.0
Cc1ccccc1NC(=O)Cc1nc(COC(=O)CCc2ccccc2)cs1	52.6*	-6.2	-3.1	·	48.2*
COc1ccc2ccccc2c1/C=N/Nc1cccc(C(=O)O)c1	37.4*	5.7	14.9	·	32.5*
COc1ccc(OC)c(S(=O)(=O)NCC2CCN(C(=O)C(=O)c3cc4ccccc4o3)CC2)c1	1.7	·	-2.8	·	·
SMILES	ABHD4 inh	HTRA1 inh	SIAE inh	RBBP9 inh	mABHD4 conf
COc1ccc2c(/C=N/Nc3ccc(C(=O)O)cc3)c[nH]c2c1	50.0*	3.2	-5.2	·	35.6*
Cc1ccc(C(=O)COC(=O)C2CC3CCCC(C2)C3=O)cc1[N+](=O)[O-] (configuration not stated)	42.1*	-7.0	-0.7	·	3.0
Cc1ccccc1NC(=O)Cc1nc(COC(=O)c2ccc([N+](=O)[O-])cc2)cs1	24.8	1.1	-3.9	·	·
COc1ccc2ccccc2c1/C=N/Nc1ccc(Cl)c(C(=O)O)c1	36.7*	6.8	14.3	·	52.1*
O=C(NCc1ccc(Cl)cc1)OCCN1C(=O)CCC12CCC(c1ccccc1)CC2 (configuration not stated)	6.7	·	4.5	·	·
Cc1cccc(NC(=O)CN2C(=O)S/C(=C\c3ccc(O)c([N+](=O)[O-])c3)C2=O)c1	33.5*	21.7	8.6	-2.1	60.4*
COC(=O)[C@H](CC(C)C)NC(=O)CC[C@H]1O[C@@H](n2ccc(=O)[nH]c2=O)[C@H](O)[C@@H]1O	-6.2	·	4.3	·	·
Cc1cc(N/N=C/c2cccc(F)c2)nc(NCc2ccccc2)n1	38.5*	-24.8	-3.6	-11.8	38.6*
O=c1[nH][nH]c2c([N+](=O)[O-])ccc(F)c12	36.3*	·	0.0	·	33.7*
COC(=O)c1ccccc1C(=O)c1c(C)cc(C)cc1C	-6.6	·	2.0	·	·
CCOCCC(=O)Nc1ccc2c(c1)c(=O)n(C)n2CC=C(C)C	-1.3	·	3.0	·	·
Nc1ccc(Br)c2c1C(=O)c1ccccc1C2=O	·	·	·	-4.8	·
Cc1cc(NN=Cc2ccccn2)nc2ccccc12	42.6*	·	2.5	·	26.5
CCCCCOc1ccc(/C=N/NC(=O)CSc2nnc(-c3ccc(OC)cc3)n2-c2ccc(C)cc2)cc1	-0.2	·	0.5	·	·
CC1CCN(c2ccc(C(=O)O)cc2NS(=O)(=O)c2ccc(F)cc2)CC1	28.1	·	6.1	·	·
Cc1ccccc1NC(=O)Cc1nc(COC(=O)c2cccc([N+](=O)[O-])c2)cs1	54.0*	-6.5	5.6	·	41.5*
CCCC(=Nc1ccccc1)C1=C(O)C(C(=O)OC)C(C)(C)CC1=O (configuration not stated)	6.0	5.3	0.1	4.8	·
Cc1cc(NS(=O)(=O)c2ccc(NC(=O)c3ccc([N+](=O)[O-])cc3)cc2)nc(C)n1	3.1	6.7	0.5	·	·
Oc1ccc(CN2CCN(c3ccccc3)CC2)c2cccnc12	·	29.4	·	-5.2	·
COc1ccc(NC(=O)C(c2ccc(C#N)cc2)n2c(=O)c(-c3cc4ccccc4[nH]3)nc3ccccc32)cc1 (configuration not stated)	-36.7	·	-51.9	·	·
O=C(COc1ccccc1Cl)NC(=S)Nc1ccccc1N1CCCC1	41.3*	-6.9	3.5	·	-8.2
COc1ccc(NC(=O)C(c2cc3c(cc2[N+](=O)[O-])OCO3)N2CCN(C=O)CC2)cc1 (configuration not stated)	31.4*	5.4	8.5	6.0	-0.5
COc1ccccc1N1CCN(C(=O)CSc2nnnn2C2CC2)CC1	1.5	2.4	0.9	·	·
COc1ccc(C(=O)OCC(=O)Nc2sccc2C(N)=O)cc1[N+](=O)[O-]	-5.6	3.9	2.5	·	·
CCO/C(C)=N/Oc1cncnc1	3.7	·	-4.2	·	·
Cc1ccc(CNC(=O)COc2ccc(S(=O)(=O)N3CCOCC3)cc2)cc1	-3.3	-3.6	-5.3	·	·
NS(=O)(=O)c1ccc(-c2ccc(/C=C3\NC(=S)NC3=O)o2)cc1	38.7*	10.9	8.9	·	19.8
O=C(CNc1ccc(F)cc1)N/N=C/c1c(O)ccc2ccccc12	18.5	32.1	15.5	·	·
COc1cc(/C=C2\SC(=O)N(c3cccc(Cl)c3)C2=O)cc([N+](=O)[O-])c1O	37.3*	13.2	1.0	-0.8	40.9*
O=c1cc(CSc2ccc(Cl)cc2)[nH]c2[nH]n(-c3ccccc3)c(=O)c12	46.9*	20.4	13.8	-9.9	26.2
